In ChEMBL document CHEMBL1782055, “2,3-dideoxy hex-2-enopyranosid-4-uloses as promising new anti-tubercular agents: design, synthesis, biological evaluation and SAR studies” (Eur J Med Chem, 2011):
Converted amounts (≈) assume the structure as drawn. The source made the active and inactive calls. No cut-off for these calls is given here.

What was measured:
[1] = test system: Mycobacterium tuberculosis; test: Antitubercular activity against Mycobacterium tuberculosis H37Rv after 24 hrs by BACTEC radiometric susceptibility assay; format: functional
Procedure, shortened: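 BACTEC radiometric assay in 7H12 (12B) medium with 14C-palmitic acid as substrate; 14CO2 output read daily as Growth Index (GI) at 37 °C ± 1 °C. H37Rv inoculum grown in 12B vial to GI around 300. Compounds dissolved in DMSO. Control vial held 1:100 diluted bacterial suspension. Reading continued until control GI reached 30 or more. Daily change in GI compared with control to set susceptibility and MIC.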

[2] = Selectivity index, ratio of CC50 for african green monkey Vero cells to MIC for Mycobacterium tuberculosis H37Rv; format: functional
[3] = Cytotoxicity against african green monkey Vero cells after 24 hrs by resazurin assay; format: cell-based; conditions: chlorocebus sabaeus
Procedure, shortened: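 Vero cells (ATCC CCL-81) seeded overnight at 1 × 10⁴–[…] cells/well in RPMI with 10% heat-inactivated FBS, 37 °C, 5% CO2. Exposed in triplicate to serial dilutions, 100 to 1.56 µg/mL. Resazurin (0.1%) added for 4–5 h. Read visually (purple to pink or colourless) and by fluorescence, excitation 530 nm, emission 590 nm.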

[4] = test system: Mycobacterium tuberculosis; test: Antitubercular activity against Mycobacterium tuberculosis H37Rv at 25 ug/mL after 24 hrs by BACTEC radiometric susceptibility assay; format: functional, organism-based
[5] = test system: Mycobacterium tuberculosis; test: Antitubercular activity against Mycobacterium tuberculosis H37Rv infected in mouse J774A.1 cells assessed as growth index at 2 times MIC after 8 days by BACTEC radiometric susceptibility assay; format: functional
Procedure, shortened: (§1)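 J774A.1 murine macrophages infected with H37Rv (grown in 7H9 with BSA, dextrose, catalase, washed in serum-free RPMI) at MOI 1:20 for 6 h, 37 °C, 5% CO2. Seeded in triplicate, 5 × 10⁵ cells/well. Daily medium change with complete RPMI containing compound at 1× or 2× MIC. Cells lysed with 0.05% SDS on day 0 and day 6. Lysates inoculated into BACTEC vials, GI followed over 8 days.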

[6] = test system: Mycobacterium tuberculosis; test: Antitubercular activity against Mycobacterium tuberculosis H37Rv infected in mouse J774A.1 cells assessed as growth index at MIC after 8 days by BACTEC radiometric susceptibility assay; format: functional; procedure, shortened: as §1
[7] = test system: Mycobacterium tuberculosis; test: Antitubercular activity against drug-sensitive Mycobacterium tuberculosis 2280 after 24 hrs by BACTEC radiometric susceptibility assay; format: functional; conditions: Mycobacterium tuberculosis, 2280, 24 h
[8] = test system: Mycobacterium tuberculosis; test: Antitubercular activity against Mycobacterium tuberculosis H37Rv at 50 ug/mL after 24 hrs by BACTEC radiometric susceptibility assay; format: functional, organism-based

SMILES: CCCCO[C@@H]1C=CC(=O)[C@@H](COC(=O)C(C)(C)C)O1
- MIC [1]: 3.12 µg/mL (≈ 11 µM)
- Selectivity Index [2]: 3.85
- CC50 at 24 h [3]: 42.5 µM

SMILES: CCCCCCCCCCO[C@@H]1C=CC(=O)[C@@H](COC(C)=O)O1
- MIC [1]: 6.25 µg/mL (≈ 19.1 µM)

SMILES: CCCCCCCCCCO[C@@H]1C=C([C@H](O)c2ccc([N+](=O)[O-])cc2)C(=O)[C@@H](COC(C)=O)O1
- MIC [1]: 25 µg/mL (≈ 52.4 µM)

SMILES: COc1ccc(O[C@@H]2C=CC(=O)[C@@H](CO)O2)cc1
- Activity [4]: inactive

SMILES: CO[C@@H]1C=CC(=O)[C@@H](COC(=O)C(C)(C)C)O1
- MIC [1]: 6.25 µg/mL (≈ 25.8 µM)

SMILES: CCCCCCO[C@@H]1C=CC(=O)[C@@H](COC(=O)C(C)(C)C)O1
- MIC [1]: 3.12 µg/mL (≈ 10 µM)
- Selectivity Index [2]: 0.48
- CC50 at 24 h [3]: 4.8 µM

SMILES: CC(=O)OC[C@H]1O[C@H](OCCC(C)C)C=C([C@H](O)c2ccc([N+](=O)[O-])cc2)C1=O
- MIC [1]: 3.12 µg/mL (≈ 7.67 µM)
- Selectivity Index [2]: 1.8
- CC50 at 24 h [3]: 14.3 µM

SMILES: CC(C)CCO[C@H]1O[C@H](COC(=O)C(C)(C)C)C(=O)[C@@H]2O[C@H]12
- MIC [1]: 12.5 µg/mL (≈ 39.8 µM)

SMILES: CO[C@@H]1C=CC(=O)[C@@H](COC(C)=O)O1
- MIC [1]: 6.25 µg/mL (≈ 31.2 µM)

SMILES: CC(=O)OC[C@H]1O[C@H](OC(C)(C)C)C=CC1=O
- MIC [1]: 6.25 µg/mL (≈ 25.8 µM)

SMILES: CC(=O)OC[C@H]1O[C@H](OCCC(C)C)C=C([C@H](O)c2ccc([N+](=O)[O-])cc2[N+](=O)[O-])C1=O
- MIC [1]: 6.25 µg/mL (≈ 13.8 µM)

SMILES: CO[C@@H]1C=C([C@H](O)c2ccc(C#N)cc2)C(=O)[C@@H](COC(=O)C(C)(C)C)O1
- MIC [1]: 12.5 µg/mL (≈ 33.5 µM)

SMILES: CC(=O)OC[C@H]1O[C@H](OCCC(C)C)C=CC1=O
- MIC [1]: 0.78 µg/mL (≈ 3.04 µM)
- Selectivity Index [2]: 6.6
- CC50 at 24 h [3]: 19.8 µM

SMILES: CO[C@@H]1C=CC(=O)[C@@H](CO)O1
- MIC [1]: 25 µg/mL (≈ 158 µM)

SMILES: CC(C)CO[C@@H]1C=C([C@H](O)c2ccc(C#N)cc2)C(=O)[C@@H](COC(=O)C(C)(C)C)O1
- MIC [1]: 6.25 µg/mL (≈ 15 µM)

SMILES: CC(C)CCO[C@@H]1C=CC(=O)[C@@H](COC(=O)C(C)(C)C)O1
- MIC [1]: 0.78 µg/mL (≈ 2.61 µM)
- Growth_index [5]: 10
- Selectivity Index [2]: 13.5
- Growth_index [6]: 10
- CC50 at 24 h [3]: 36 µM
- MIC [7]: 0.78 µg/mL (≈ 2.61 µM)

SMILES: CN[C@@H]1[C@H](O[C@H]2[C@H](O[C@H]3[C@H](O)[C@@H](O)[C@H](N=C(N)N)[C@@H](O)[C@@H]3N=C(N)N)O[C@@H](C)[C@]2(O)C=O)O[C@@H](CO)[C@H](O)[C@H]1O [STREPTOMYCIN]
- MIC [1]: 6 µg/mL (≈ 10.3 µM)

SMILES: CC(C)CCO[C@@H]1C=CC(=O)[C@@H](CC#N)O1
- MIC [1]: 12.5 µg/mL (≈ 56 µM)

SMILES: CC(C)CCO[C@@H]1C=C[C@H](O)[C@@H](CO)O1
- Activity [8]: inactive

SMILES: CC(C)CCO[C@@H]1C=CC(=O)[C@@H](CO[Si](C)(C)C(C)(C)C)O1
- MIC [1]: 12.5 µg/mL (≈ 38 µM)

SMILES: CC(C)CCO[C@@H]1C=CC(=O)[C@@H](CO)O1
- MIC [1]: 6.25 µg/mL (≈ 29.2 µM)

SMILES: CC(C)CCO[C@@H]1C=C([C@H](O)c2ccc(C#N)cc2)C(=O)[C@@H](COC(=O)C(C)(C)C)O1
- MIC [1]: 6.25 µg/mL (≈ 14.6 µM)

SMILES: O=C1C=C[C@@H](OCC2CC2)O[C@@H]1CO
- MIC [1]: 25 µg/mL (≈ 126 µM)

SMILES: CC(C)CCO[C@@H]1C=C(CO)C(=O)[C@@H](COC(=O)C(C)(C)C)O1
- MIC [1]: 25 µg/mL (≈ 76.1 µM)

SMILES: CC(C)(C)O[C@@H]1C=CC(=O)[C@@H](CO)O1
- MIC [1]: 25 µg/mL (≈ 125 µM)

SMILES: CO[C@H]1/C=C/O[C@@]2(C)Oc3c(C)c(O)c4c(O)c(c(/C=N/N5CCN(C)CC5)c(O)c4c3C2=O)NC(=O)/C(C)=C\C=C\[C@H](C)[C@H](O)[C@@H](C)[C@@H](O)[C@@H](C)[C@H](OC(C)=O)[C@@H]1C [RIFAMPIN]
- MIC [1]: 2 µg/mL (≈ 2.43 µM)

SMILES: CCCCCCCCCCO[C@@H]1C=CC(=O)[C@@H](COC(=O)C(C)(C)C)O1
- MIC [1]: 12.5 µg/mL (≈ 33.9 µM)

SMILES: CCCCCCCCCCO[C@@H]1C=C([C@H](O)c2ccc(C#N)cc2)C(=O)[C@@H](COC(=O)C(C)(C)C)O1
- MIC [1]: 12.5 µg/mL (≈ 25 µM)

SMILES: CCCCCCCCCCO[C@@H]1C=C[C@H](O)[C@@H](CO)O1
- Activity [8]: inactive

SMILES: CC(C)O[C@@H]1C=CC(=O)[C@@H](CO)O1
- MIC [1]: 25 µg/mL (≈ 134 µM)

SMILES: CC(C)O[C@@H]1C=CC(=O)[C@@H](COC(=O)C(C)(C)C)O1
- MIC [1]: 3.12 µg/mL (≈ 11.6 µM)
- Selectivity Index [2]: 1.09
- CC50 at 24 h [3]: 12.5 µM

SMILES: CC(C)O[C@@H]1C=C([C@H](O)c2ccc(C#N)cc2)C(=O)[C@@H](COC(=O)C(C)(C)C)O1
- MIC [1]: 6.25 µg/mL (≈ 15.6 µM)

SMILES: CCCCCCCCCCO[C@@H]1C=CC(=O)[C@@H](CO)O1
- MIC [1]: 12.5 µg/mL (≈ 44 µM)

SMILES: CC(C)(C)O[C@@H]1C=CC(=O)[C@@H](COC(=O)C(C)(C)C)O1
- MIC [1]: 6.25 µg/mL (≈ 22 µM)

SMILES: CC(C)CO[C@@H]1C=CC(=O)[C@@H](CO)O1
- MIC [1]: 12.5 µg/mL (≈ 62.4 µM)

SMILES: Cc1ccc(S(=O)(=O)OC[C@H]2O[C@H](OC(C)C)C=C([C@H](O)c3ccc([N+](=O)[O-])cc3)C2=O)cc1
- MIC [1]: 6.25 µg/mL (≈ 12.7 µM)

SMILES: CC(=O)OCC1=C[C@@H](OCCC(C)C)O[C@H](COC(=O)C(C)(C)C)C1=O
- Activity [8]: inactive

SMILES: CC(C)(C)C(=O)OC[C@H]1O[C@H](OCC2CC2)C=CC1=O
- MIC [1]: 3.12 µg/mL (≈ 11.1 µM)
- Selectivity Index [2]: 6.96
- CC50 at 24 h [3]: 77.2 µM

SMILES: CC(C)O[C@@H]1C=C(CO)C(=O)[C@@H](COC(=O)C(C)(C)C)O1
- MIC [1]: 25 µg/mL (≈ 83.2 µM)

SMILES: CC(C)CO[C@@H]1C=CC(=O)[C@@H](COC(=O)C(C)(C)C)O1
- MIC [1]: 3.12 µg/mL (≈ 11 µM)
- Selectivity Index [2]: 2.56
- CC50 at 24 h [3]: 28.2 µM

SMILES: CCCCCO[C@@H]1C=CC(=O)[C@@H](COC(=O)C(C)(C)C)O1
- MIC [1]: 1.56 µg/mL (≈ 5.23 µM)
- Selectivity Index [2]: 1.41
- CC50 at 24 h [3]: 7.38 µM

SMILES: Cc1ccc(S(=O)(=O)OC[C@H]2O[C@H](OC(C)C)C=CC2=O)cc1
- MIC [1]: 3.12 µg/mL (≈ 9.18 µM)
- Selectivity Index [2]: 1.4
- CC50 at 24 h [3]: 13.4 µM

SMILES: CC(C)CCO[C@@H]1C=C([C@H](O)c2ccc([N+](=O)[O-])cc2[N+](=O)[O-])C(=O)[C@@H](COC(=O)C(C)(C)C)O1
- MIC [1]: 6.25 µg/mL (≈ 12.6 µM)

SMILES: CC(=O)OC[C@H]1O[C@H](OC(C)C)C=CC1=O
- MIC [1]: 3.12 µg/mL (≈ 13.7 µM)
- Selectivity Index [2]: 7.6
- CC50 at 24 h [3]: 104 µM

SMILES: COc1ccc(O[C@@H]2C=CC(=O)[C@@H](COC(=O)C(C)(C)C)O2)cc1
- MIC [1]: 6.25 µg/mL (≈ 18.7 µM)
